Sequences and labels used below:
B1: tRNA (parent)
chain: GUUCCGUUGGCGUAAUGGUAACGCGUCUCCCUCCUAAGGAGAAGACUGCGGGUUCGAGUCCCGUACGGAACG

Variants at the floor of the assay were thinned out. Some results are limits rather than exact numbers.

Variants of B1 are the subject of the data set. Nature of the data set: yeast fitness relative to wild type (ratio to wild type); higher = fitter; tRNA-Arg(CCU), competitive growth, 37 C, YPD. A digest of the protocol:
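A pool of Saccharomyces cerevisiae strains, each with a tRNA-Arg(CCU) gene variant at the native genomic locus, was competed in YPD at 37°C for 24 hours across six parallel replicates. The variants had been chemically synthesised at a 3% per-site mutation rate over 69 sites, and gene amplicons before and after competition were read by 100-nucleotide paired-end sequencing. Darwinian fitness relative to wild type rested on changes in genotype frequencies. Genotypes required ≥ 100 starting reads, and estimates < 0.5 were set to 0.5.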
Take C22U U35C A36C: the yeast fitness is at most 0.5.
For the variant C22U U35C C55A A65G C66U, the yeast fitness was at most 0.5.
The figure for C22U C31A is 0.762; for C22U C46A G67A it is 0.657; for C22U C30U C33U U47A G58A A65C it is at most 0.5.
C22U C27U A57U C61G: the yeast fitness amounted to 0.574.
The figure for C22U C27U C33G G44C A65U is 0.574.
The figure for C22G U28C is 0.853; for C22U A43U C55G it is 0.595; for C22U U28A A37U G51C C66U it is 0.606.
With C22G G44A the figure was 0.846; with C22U A36U G56A C66U, at most 0.5.
For C22U C24U U26A U47C, the yeast fitness is at most 0.5.
As to G23A A36G C61U A65U, the yeast fitness is at most 0.5.
For the variant C22U A45U G52C A57U, the yeast fitness is at most 0.5.
The figure for C22G C46U C66G is at most 0.5; for G23A C30U A37U G41C it is 0.634.
Take C22G U47C A70U: the yeast fitness stood at 0.722.
In the case of C22U A42U G51C, the yeast fitness amounted to 0.647.
The figure for C22G G44C U47C A70C is at most 0.5; for C22U C31G G51A it is 0.563.
Take C22U C24A U28G: the yeast fitness was determined as 0.542.
For C22G C55G G63C, the yeast fitness amounted to 0.572.
On to G23A A37U C49G C55G, for which the yeast fitness stood at 0.556.
Turning to C22U C27U C55A A57U C61G, the yeast fitness is at most 0.5.
C22U G68C: the yeast fitness amounted to 0.717.
As to C22U G68A, the yeast fitness stood at 0.852.
With C22U A37G G48C C55U the figure was 0.64; with C22G G39C U59G C66U, 0.504.
The figure for C22G G58C C66A is at most 0.5.
C22U C29U: the yeast fitness was determined as 0.821.
The figure for C22G U32A C60A A69C is 0.619; for C22U U54C it is 0.724; for C22U A42G A45C C55G U64G it is at most 0.5.
With C22U C29A G68A A69C the figure was 0.55; with C22U C34G A36U, 0.519.
The figure for C22U U54C G67A is at most 0.5; for C22U U32C G52A C61U it is at most 0.5.
As for C22G C61A A69U, the yeast fitness is 0.573.
With C22U C24U C33U A40U the figure was at most 0.5.
With C22U C33U the figure was 0.717; with C22U C33G, 0.551; with C22U C27G A37G A42C, at most 0.5.
Regarding C22U U53C C61G G67A A69C, the yeast fitness was at most 0.5.
With C22U A42G U53C C55G A70U the figure was at most 0.5.
With C22G U64C G68C the figure was 0.623; with C22U U26A C34A A37U G48C, 0.799.
As for C22G C34U C66U, the yeast fitness was at most 0.5.
The figure for C22U C49U U64A is 0.53.
With C22U U26A U47C C62A the figure was at most 0.5.
With C22U C30G A57U the figure was at most 0.5.
With C22G C46A C49U G68A, the yeast fitness is at most 0.5.
The figure for G23A A36U G39C A70C is at most 0.5.
The figure for G23A C29A C31U A42G A43C U54G is at most 0.5; for C22G C49U it is 0.986; for C22G C49A it is 0.682.
As to C22G C49G, the yeast fitness was 0.664.
With C22U C33U G52A the figure was 0.566; with G23A A36C, 0.586.
Turning to G23A A36U, the yeast fitness was 0.536.
On to C22G G63A C66U, for which the yeast fitness was found to be 0.593.
In the case of C22G G38C, the yeast fitness stood at 0.775.
The figure for C22G C34G C61G is at most 0.5; for C22U A37C G41C it is at most 0.5.
In the case of C22U C55U G67C, the yeast fitness was at most 0.5.
With C22G C49G A69U, the yeast fitness came out at 0.634.
Consider C22G C34G C61G A69G, for which the yeast fitness is at most 0.5.
G23A C24U A37C G41C U54C U64C: the yeast fitness is at most 0.5.
The figure for C22U U54C C66G is at most 0.5.
Regarding G23A C29G U32C A45U C60G C61U A69G, the yeast fitness was at most 0.5.
With C22U G25C U28C A36G G51A G67A the figure was at most 0.5; with C22U A40U G48A, at most 0.5.
As for C22U C61A C66U, the yeast fitness is at most 0.5.
As to G23A C29G U64A, the yeast fitness was at most 0.5.
On to C22U G51C, for which the yeast fitness stood at 0.512.
On to G23A C29A G48A C55A, for which the yeast fitness is at most 0.5.
With C22U A69U, the yeast fitness was 0.799.
With C22U C24U A45G G56C the figure was at most 0.5; with C22U C24G C49G G56A, at most 0.5; with C22U U32C C61G A69C, at most 0.5.
With C22U C30A A42C G58A the figure was at most 0.5; with C22G U26C U32A G48A, at most 0.5.
Regarding C22U G25C C31U, the yeast fitness is 0.625.
With C22U G44C the figure was 0.812; with C22U C31G G48C, at most 0.5.
With C22G G25C A43G the figure was 0.584; with G23A C29A C61U, at most 0.5; with C22U C30U C33U A45C, 0.548.
Turning to G23A A43U C49U C62U, the yeast fitness is at most 0.5.
Consider C22U C34A, for which the yeast fitness came out at 0.641.
Turning to C22U C34U, the yeast fitness came out at 0.665.
On to G23A A36G C55G G63A A69U, for which the yeast fitness was at most 0.5.
The figure for C22U C24G C30G A40U is at most 0.5; for C22U C27G A69U it is 0.508.
With C22G C49U C61A the figure was 0.69; with C22U U32G C34U A40G, 0.62; with C22G G41C, 0.814.
With G23A A57C C62G the figure was 0.625.
On to C22U G25C C33A, for which the yeast fitness was 0.552.
As for C22U C27U A70C, the yeast fitness was found to be 0.599.
Consider C22U A40G C46U G63A, for which the yeast fitness is at most 0.5.
Regarding C22G G63C, the yeast fitness stood at 0.623.
With C22U G23A G48A A65U, the yeast fitness was at most 0.5.
As to C22U C46G C49G, the yeast fitness came to 0.564.
The figure for C22U A40U U64A is at most 0.5; for C22U G25C C62U it is 0.67.
For C22U A36C C60G, the yeast fitness was at most 0.5.
On to C22U G44A C46G G51A C66G, for which the yeast fitness is at most 0.5.
Consider C22U G51C C61G A70C, for which the yeast fitness came out at 0.514.
Take G23A C27U A37U: the yeast fitness turned out to be 0.58.
The figure for C22U G25A A65U is 0.687; for C22G G48A it is 0.988.
The figure for C22U C27U U32A C66U G67C is at most 0.5.
With C22U C24G C55U the figure was at most 0.5.
For C22U C30A C49A C55A C62U C66U, the yeast fitness came to 0.667.
With C22U G25A the figure was 0.849.
Regarding C22U G25C, the yeast fitness came out at 0.697.
With G23A C29U C33G A42G the figure was at most 0.5.
Take G23A A36G A57C C60A: the yeast fitness is at most 0.5.
On to C22U C27G U28G U32G A45G, for which the yeast fitness is at most 0.5.
In the case of C22U U35A, the yeast fitness was 0.553.
For C22U U26A C29U U54C C66U, the yeast fitness is at most 0.5.
The figure for C22U C34U C62U A70C is at most 0.5.
C22G U35G A40C: the yeast fitness is at most 0.5.
With C22U A43C A70C the figure was 0.643.
With C22U C30G G50A the figure was at most 0.5; with G23A A40U A70G, 0.537.
Regarding C22U C34G A36U A65C, the yeast fitness stood at 0.573.
With C22U A40G G63C the figure was 0.531; with C22G U32C U47C U53G, at most 0.5.
The figure for G23A C27G C34A A45C U64G is at most 0.5; for C22U A37G A45U G52A U54C it is at most 0.5; for C22U G25A U32A A36C A70G it is at most 0.5.
For the variant C22G U53C A65C, the yeast fitness stood at 0.558.
Regarding C22U G44C G48A G51A, the yeast fitness turned out to be 0.57.
Consider C22G C49U A57C, for which the yeast fitness came to 0.594.
With C22U U26A U47C, the yeast fitness is at most 0.5.
For the variant C22U U32C A45U C46U A57U, the yeast fitness was at most 0.5.
Take G23A A42G: the yeast fitness worked out at 0.747.
Take C22U C31G C49U C66U G67A: the yeast fitness was found to be 0.563.
With C22G C62U the figure was 0.879; with G23A A57G, 0.715.
For C22G G23A C30G A65C, the yeast fitness was determined as 0.535.
With C22U C31A A37C U47C G67A the figure was at most 0.5.
The figure for G23A C24G A37C is 0.506; for C22U C33U C34A G38C G52A it is 0.601; for C22U C33G A65G it is at most 0.5.
The figure for G23A A36G C55G A69U is 0.567.
Take C22U U28A C29U G38A: the yeast fitness was at most 0.5.
The figure for G23A A40G C46G is at most 0.5; for C22G U26G G44A C55G G63C it is at most 0.5; for C22U U47A G63A it is 0.503.
With C22G C46A C62U the figure was 1.04; with C22U A57G, 0.775; with C22U A57C, 0.661.
As for C22U A57U, the yeast fitness was determined as 0.617.
As to C22G U53A G68C, the yeast fitness was at most 0.5.
As for C22U A36C A37G A65G, the yeast fitness is at most 0.5.
As to C22U G56C, the yeast fitness was 0.608.
Take C22U A40G A43U C46G C49G: the yeast fitness was at most 0.5.
Consider C22U G52C U54C, for which the yeast fitness was at most 0.5.
In the case of C22G C34U C46A C62U, the yeast fitness was 0.611.
The figure for C22U C30U A40C C55A A65G is at most 0.5; for C22G C61U it is 0.841; for C22G C61A it is 0.623.
On to C22G U28A A36U, for which the yeast fitness amounted to 0.631.
With C22U A37G A45U G52A C62G A70U the figure was at most 0.5.

Values taken from the RNAGym collection of RNA variant scans (doi:10.1126/science.aae0568).
